Assay results reported in the RNAGym collection of RNA variant scans (doi:10.1126/science.aae0568).
This sample holds only a part of the variants without activity.

B1: tRNA (parent)
chain: GUUCCGUUGGCGUAAUGGUAACGCGUCUCCCUCCUAAGGAGAAGACUGCGGGUUCGAGUCCCGUACGGAACG

Variants of: B1
Experiment: yeast fitness relative to wild type (ratio to wild type); higher = fitter; tRNA-Arg(CCU), competitive growth, 37 C, YPD
Outline: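 Changes in genotype frequencies gave Darwinian fitness relative to wild type. Frequencies were read by 100-nucleotide paired-end sequencing of gene amplicons before and after pooled Saccharomyces cerevisiae strains, carrying tRNA-Arg(CCU) gene variants at the native locus, were competed in YPD at 37°C for 24 hours in six replicates. A genotype was kept only with ≥ 100 starting reads, and estimates < 0.5 were set to 0.5.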

Compared with U8C C31G, U8C A42G C55A is lower in yeast fitness: 0.81 for the first, no more than 0.5 for the second.

Compared with U8A G52A G56U, U8A U19C is higher in yeast fitness: no more than 0.5 for the first, 0.805 for the second.

U8C A14U A42C G52A G56C and U8C C27U C49U G52A C60A cannot be ordered by yeast fitness: no more than 0.5 for the first, no more than 0.5 for the second.

Going from U8C G18C C33U A65C A69C to U8C A36U G38A A45U C49U C61G, the yeast fitness falls from 0.549 to no more than 0.5.

U8C A20C C22A C24U and U8A U26G C29A C46U G58A G63A cannot be ordered by yeast fitness: no more than 0.5 for the first, no more than 0.5 for the second.

First: U8C A21U A69U
Second: U8C C27U G48A C49U
The yeast fitness of the first is lower: 0.527 for the first, 0.686 for the second.

First: U8C A14U C30A
Second: U8C A15G G50A
The yeast fitness of the first is lower: no more than 0.5 for the first, 0.674 for the second.

Going from U8C G10A A40G G67A to U8C C34A A45C, the yeast fitness falls from 0.593 to no more than 0.5.

Going from U8A G58C to U8C A21G, the yeast fitness rises from 0.764 to 1.03.

U8C C24G G38C A57U and U8A U28C C61A G67C cannot be ordered by yeast fitness: no more than 0.5 for the first, no more than 0.5 for the second.

First: U8C A45G C49A
Second: U8C G12A C62A
The yeast fitness of the first is higher: 0.574 for the first, no more than 0.5 for the second.

Compared with U8A U32C G44C C62U, U8A G50A A69U is higher in yeast fitness: no more than 0.5 for the first, 0.589 for the second.

Compared with U8C C27U C66U A69U, U8C C27U G51A A57U is higher in yeast fitness: no more than 0.5 for the first, 0.541 for the second.

U8C G23A C34A A42U C46A C55G A65G and U8C A14U C34G C46A C62U A69C cannot be ordered by yeast fitness: no more than 0.5 for the first, no more than 0.5 for the second.

U8C G17A C34U C55G and U8C A15C C34U A37G A40U cannot be ordered by yeast fitness: no more than 0.5 for the first, no more than 0.5 for the second.

First: U8C A14G C24G C31U C55A
Second: U8C A36C
The yeast fitness of the first is lower: no more than 0.5 for the first, 0.577 for the second.

U8C G9A C22G U32G C49G and U8C A36C G67C cannot be ordered by yeast fitness: no more than 0.5 for the first, no more than 0.5 for the second.

First: U8C A15C G63A
Second: U8C G10A U16A A65G
The yeast fitness of the first is lower: no more than 0.5 for the first, 0.605 for the second.

U8C G17C C31A G68A and U8C A45C A65C cannot be ordered by yeast fitness: no more than 0.5 for the first, no more than 0.5 for the second.

U8C C27U A36C G39C G48C G63U A70U and U8C C22A C33G G39C U54C cannot be ordered by yeast fitness: no more than 0.5 for the first, no more than 0.5 for the second.

U8C A42U G63A A70G and U8C C11U U16G A21C C31G G39A G56C cannot be ordered by yeast fitness: no more than 0.5 for the first, no more than 0.5 for the second.

U8C G10A C22G and U8C G9C U13A G25A A40C A57C C61A G67A cannot be ordered by yeast fitness: no more than 0.5 for the first, no more than 0.5 for the second.

U8C G25A C29G C31A C62U and U8C A37C G51A cannot be ordered by yeast fitness: no more than 0.5 for the first, no more than 0.5 for the second.

Going from U8C C24G G25A A43G to U8A U28A C33A A36U, the yeast fitness rises from no more than 0.5 to 0.541.

Going from U8C C29A C34G A36G A40C U47A C62G G68A to U8C A36G G44A C46U, the yeast fitness rises from 0.537 to 0.674.

U8C C30A G39A U47A G63C and U8C G17A G41C A65C cannot be ordered by yeast fitness: no more than 0.5 for the first, no more than 0.5 for the second.

Going from U8C G17A G41C A65U to U8C A15G C61U, the yeast fitness rises from no more than 0.5 to 0.628.

U8C C24G C27U C55A and U8A U64A A65C G68A cannot be ordered by yeast fitness: no more than 0.5 for the first, no more than 0.5 for the second.

U8C C27U U35A U59C and U8C A21U C24U U32A C55G cannot be ordered by yeast fitness: no more than 0.5 for the first, no more than 0.5 for the second.

First: U8C C27G A57C A70U
Second: U8C A42U A43G
The yeast fitness of the first is lower: no more than 0.5 for the first, 0.507 for the second.

U8C A14U C49A and U8C G23A C34A A42U C46A A57C G67C cannot be ordered by yeast fitness: no more than 0.5 for the first, no more than 0.5 for the second.

Compared with U8C C22A C33G G39C C46U, U8C C11G A15U A20G A21G G38C C60G is higher in yeast fitness: no more than 0.5 for the first, 0.568 for the second.

First: U8C G9A U59A A70G
Second: U8C A14G
The yeast fitness of the first is lower: no more than 0.5 for the first, 0.934 for the second.

Compared with U8C A14C, U8C C11G G25A C60A C62U G68C is lower in yeast fitness: 0.66 for the first, no more than 0.5 for the second.

U8C C11U A36U and U8C G23C C29G A36G A45U cannot be ordered by yeast fitness: no more than 0.5 for the first, no more than 0.5 for the second.

First: U8C G9A A40C A45G A57G
Second: U8C C60U
The yeast fitness of the first is lower: no more than 0.5 for the first, 0.832 for the second.

Going from U8C C60G to U8C A15C A45C C62G, the yeast fitness falls from 0.705 to 0.535.

First: U8C G9C
Second: U8C G9A
The yeast fitness of the first is lower: 0.695 for the first, 0.894 for the second.

U8A U47G G56A and U8C A20G C66A cannot be ordered by yeast fitness: no more than 0.5 for the first, no more than 0.5 for the second.

First: U8C C11U C31U
Second: U8C C33G C34G C46U
The yeast fitness of the first is higher: 0.576 for the first, no more than 0.5 for the second.

U8C G10A C29G G56C and U8A U26C G39C A43G cannot be ordered by yeast fitness: no more than 0.5 for the first, no more than 0.5 for the second.

Going from U8C A42U U53A to U8C A20C, the yeast fitness rises from no more than 0.5 to 0.985.

Compared with U8C A20U, U8C A20G is higher in yeast fitness: 0.92 for the first, 0.941 for the second.

U8C G23C C29G A45U C66U and U8C C11A A42G A43U C46U C62U cannot be ordered by yeast fitness: no more than 0.5 for the first, no more than 0.5 for the second.

U8C A15C U32A A70C and U8C G12A G18A A37C C55A C60G G63C cannot be ordered by yeast fitness: no more than 0.5 for the first, no more than 0.5 for the second.

First: U8C G12A A21U A70U
Second: U8C C49A
The yeast fitness of the first is lower: no more than 0.5 for the first, 0.704 for the second.

First: U8C C49U
Second: U8C A36U G38A A65C
The yeast fitness of the first is higher: 0.903 for the first, 0.579 for the second.

Compared with U8C C30G C31G A65C, U8C C27G A42C C62G is lower in yeast fitness: 0.527 for the first, no more than 0.5 for the second.

First: U8A U16A C27G U59C C61U
Second: U8C C46A C62U
The yeast fitness of the first is lower: no more than 0.5 for the first, 0.774 for the second.

U8A G44C A57U C62U and U8C G25C C29G cannot be ordered by yeast fitness: no more than 0.5 for the first, no more than 0.5 for the second.

Going from U8C C46G to U8C G25C C31U, the yeast fitness falls from 1.04 to 0.696.

First: U8C A45C A69U
Second: U8C C22G U28A C33G A57C
The yeast fitness of the first is higher: 0.765 for the first, no more than 0.5 for the second.

U8C C11A G25C U28A A40U and U8C A37G G38C G51A cannot be ordered by yeast fitness: no more than 0.5 for the first, no more than 0.5 for the second.

Going from U8C G10A A40G A65G G67A to U8C A43G, the yeast fitness rises from no more than 0.5 to 0.93.

Compared with U8C A43U, U8C A14G C27U U32A is lower in yeast fitness: 1.03 for the first, no more than 0.5 for the second.

Going from U8C A14G A70U to U8C C22G, the yeast fitness rises from 0.59 to 0.935.

Going from U8C A42G to U8C A21U G56C G63A U64C G67C, the yeast fitness falls from 0.995 to no more than 0.5.

Going from U8C A21G C46U C62U to U8C C30U A37G, the yeast fitness falls from 0.699 to no more than 0.5.

Compared with U8A U16G C31U C34A A37U G41C, U8C A14G G23A is lower in yeast fitness: 0.525 for the first, no more than 0.5 for the second.

U8A U28A C31G A65U A69C and U8C C31A G52C A65U cannot be ordered by yeast fitness: no more than 0.5 for the first, no more than 0.5 for the second.

Going from U8C C22U C31U to U8C A45C G56A, the yeast fitness rises from 0.54 to 0.798.

First: U8A U19C G48C U59A C66U
Second: U8C A15U C22G C31U A57C U64A G68A
The yeast fitness of the first is higher: 0.671 for the first, no more than 0.5 for the second.

Compared with U8C C27U C62G, U8A G56A is higher in yeast fitness: no more than 0.5 for the first, 0.701 for the second.

Going from U8C A14G A20U C30G A37G G44A to U8C C30U A57G, the yeast fitness rises from no more than 0.5 to 0.533.

U8C A21U U32A C55G U59C and U8C G23C C29G cannot be ordered by yeast fitness: no more than 0.5 for the first, no more than 0.5 for the second.

U8C G17A U54A G56C and U8C C49A G51U U59G C62A cannot be ordered by yeast fitness: no more than 0.5 for the first, no more than 0.5 for the second.

U8C C11G A69U and U8C A15G G25A C49U A65U cannot be ordered by yeast fitness: no more than 0.5 for the first, no more than 0.5 for the second.

Compared with U8A U16G, U8C A40G A43C A69U is lower in yeast fitness: 0.628 for the first, no more than 0.5 for the second.

U8C A14G C49U C61U and U8C A20U U28A C62U G67U cannot be ordered by yeast fitness: no more than 0.5 for the first, no more than 0.5 for the second.

U8C G12C U26G and U8C C11U G58U C61A cannot be ordered by yeast fitness: no more than 0.5 for the first, no more than 0.5 for the second.

First: U8C G9A U13C A20C
Second: U8C A40U A45G
The yeast fitness of the first is higher: 0.541 for the first, 0.527 for the second.

First: U8A U19C C31A U35G A43G U47C G52U G67A
Second: U8A U64G
The yeast fitness of the first is lower: no more than 0.5 for the first, 0.554 for the second.

Compared with U8C A70U, U8C G9A C34U G39C is lower in yeast fitness: 0.994 for the first, no more than 0.5 for the second.

U8C C11A U19G A36G U54C A69C and U8C A15G G38C U64A G68A A69C cannot be ordered by yeast fitness: no more than 0.5 for the first, no more than 0.5 for the second.

First: U8C C30U C31A C33G C60A
Second: U8C C27G G44A
The yeast fitness of the first is higher: 0.586 for the first, no more than 0.5 for the second.

U8C C30G C31G U64G C66U and U8C C55A C61G cannot be ordered by yeast fitness: no more than 0.5 for the first, no more than 0.5 for the second.

U8C C31A A42G A57U U59A and U8A G41C C62U A65U cannot be ordered by yeast fitness: no more than 0.5 for the first, no more than 0.5 for the second.

U8C C11A G25C C29U A65C A70U and U8C A20C G38A U53A cannot be ordered by yeast fitness: no more than 0.5 for the first, no more than 0.5 for the second.

U8C C24G G38C and U8C A14C C31U cannot be ordered by yeast fitness: no more than 0.5 for the first, no more than 0.5 for the second.

U8C C30G A69C and U8C C29U G38C A40C cannot be ordered by yeast fitness: no more than 0.5 for the first, no more than 0.5 for the second.

Compared with U8C C29U G56C, U8C A42G C61U is lower in yeast fitness: 0.538 for the first, 0.526 for the second.

Compared with U8A U16A G23A C34U G39A G58C, U8A G48C A70G is lower in yeast fitness: 0.559 for the first, no more than 0.5 for the second.

First: U8A U26A C29A C62U
Second: U8C G18U A21C G63A
The yeast fitness of the first is higher: 0.537 for the first, no more than 0.5 for the second.

With U8C C30U C31A C33G A42G C60A the yeast fitness was no more than 0.5.
